Source: ChEMBL document CHEMBL3808334, “Synthesis and in vitro evaluation of novel triazine analogues as anticancer agents and their interaction studies with bovine serum albumin” (Eur J Med Chem, 2016)

Legend:
Assay type in all cases: functional
[1] = Growth inhibition of human Hs 578T cells assessed as cell growth at 10^-4 M incubated for 48 hrs by sulforhodamine B assay; conditions: read-out: Activity
K562 [2] = test: Growth inhibition of human K562 cells incubated for 48 hrs by sulforhodamine B assay; conditions: K562, 48 h
How it was run: (§1)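 Cells were plated at 5,000–40,000 per well according to doubling time and preincubated 24 h at 37 °C in 5% CO2; time-zero plates were then TCA-fixed. Five concentrations (10-fold or ½-log dilutions, DMSO stock) were incubated 48 h. Cells were TCA-fixed, stained with 0.4% SRB and read at 515 nm. GI50 was taken where [(Ti−Tz)/(C−Tz)]×100 = 50.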

NCI-H226 [3] = test: Growth inhibition of human NCI-H226 cells incubated for 48 hrs by sulforhodamine B assay; conditions: NCI-H226, 48 h; how it was run: as §1
[4] = Growth inhibition of human SNB19 cells incubated for 48 hrs by sulforhodamine B assay; conditions: SNB-19, 48 h; how it was run: as §1
[5] = Growth inhibition of human OVCAR4 cells assessed as cell growth at 10^-8 M incubated for 48 hrs by sulforhodamine B assay; conditions: OVCAR-4, 48 h, read-out: Activity
[6] = Growth inhibition of human TK10 cells assessed as cell growth at 10^-8 M incubated for 48 hrs by sulforhodamine B assay; conditions: TK-10, 48 h, read-out: Activity
[7] = Growth inhibition of human BT549 cells assessed as cell growth at 10^-8 M incubated for 48 hrs by sulforhodamine B assay; conditions: BT-549, 48 h, read-out: Activity
How it was run: (§2)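 Five-dose assay: five concentrations from 10-fold or ½-log serial dilutions. Cells are plated at 5,000–40,000 per well according to doubling time, grown 24 h, then exposed 48 h at 37 °C, 5% CO₂. Fixed with cold 50% TCA (final addition) for 60 min at 4 °C and stained with 0.4% SRB in 1% acetic acid. Bound dye is solubilized in 10 mM Tris base and read at 515 nm. GI₅₀ is where [(Ti−Tz)/(C−Tz)]×100 = 50, with a time-zero plate as Tz.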

NCI-H226 [8] = test: Growth inhibition of human NCI-H226 cells assessed as cell growth at 10^-7 M incubated for 48 hrs by sulforhodamine B assay; conditions: NCI-H226, 48 h, read-out: Activity
[9] = Growth inhibition of human COLO205 cells assessed as cell growth at 10^-7 M incubated for 48 hrs by sulforhodamine B assay; conditions: COLO 205, 48 h, read-out: Activity
How it was run: (§3)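 Cells seeded at 5,000–40,000/well according to doubling time and preincubated 24 h at 37 °C, 5% CO2. Time-zero plates were TCA-fixed. DMSO concentrate was diluted in medium with 50 µg/ml gentamicin to give five concentrations (10-fold or ½ log steps), then exposed 48 h. Cells were TCA-fixed, stained with 0.4% SRB and read at 515 nm. Percent growth was taken against time-zero and control; GI50, TGI and LC50 derived.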

HT-29 = test: Growth inhibition of human HT-29 cells assessed as cell growth at 10^-7 M incubated for 48 hrs by sulforhodamine B assay; conditions: HT-29, 48 h, read-out: Activity
NCI-H226 [10] = test: Growth inhibition of human NCI-H226 cells assessed as cell growth at 10^-4 M incubated for 48 hrs by sulforhodamine B assay; conditions: NCI-H226, 48 h, read-out: Activity
M14 = test: Growth inhibition of human M14 cells assessed as cell growth at 10^-7 M incubated for 48 hrs by sulforhodamine B assay; conditions: M14, 48 h, read-out: Activity
SK-MEL-28 = test: Growth inhibition of human SK-MEL-28 cells assessed as cell growth at 10^-7 M incubated for 48 hrs by sulforhodamine B assay; conditions: SK-MEL-28, 48 h, read-out: Activity
SK-MEL-5 = test: Growth inhibition of human SK-MEL-5 cells assessed as cell growth at 10^-4 M incubated for 48 hrs by sulforhodamine B assay; conditions: SK-MEL-5, 48 h, read-out: Activity
[11] = Growth inhibition of human SKOV3 cells assessed as cell growth at 10^-4 M incubated for 48 hrs by sulforhodamine B assay; conditions: SK-OV-3, 48 h, read-out: Activity
ACHN [12] = test: Growth inhibition of human ACHN cells assessed as cell growth at 10 uM incubated for 48 hrs by sulforhodamine B assay; conditions: read-out: Activity
How it was run: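 One-dose screen at 10 µM final. Cells are plated at 5,000–40,000 per well according to doubling time and preincubated 24 h at 37 °C, 5% CO₂. Compound (DMSO stock diluted in medium with 50 µg/ml gentamicin) is then added for 48 h. Growth percent is read by sulforhodamine B staining, absorbance at 515 nm.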

[13] = Growth inhibition of human Caki1 cells assessed as cell growth at 10^-7 M incubated for 48 hrs by sulforhodamine B assay; conditions: CAKI-1, 48 h, read-out: Activity; how it was run: as §3
[14] = Growth inhibition of human HOP62 cells assessed as cell growth at 10^-6 M incubated for 48 hrs by sulforhodamine B assay; conditions: HOP-62, 48 h, read-out: Activity
NCI-H460 = test: Growth inhibition of human NCI-H460 cells assessed as cell growth at 10^-6 M incubated for 48 hrs by sulforhodamine B assay; conditions: NCI-H460, 48 h, read-out: Activity
[15] = Growth inhibition of human SNB19 cells assessed as cell growth at 10^-6 M incubated for 48 hrs by sulforhodamine B assay; conditions: SNB-19, 48 h, read-out: Activity
[16] = Growth inhibition of human OVCAR4 cells assessed as cell growth at 10^-6 M incubated for 48 hrs by sulforhodamine B assay; conditions: OVCAR-4, 48 h, read-out: Activity
ACHN [17] = test: Growth inhibition of human ACHN cells assessed as cell growth at 10^-6 M incubated for 48 hrs by sulforhodamine B assay; conditions: read-out: Activity; how it was run: as §2
[18] = Growth inhibition of human RXF393 cells assessed as cell growth at 10^-6 M incubated for 48 hrs by sulforhodamine B assay; conditions: RXF 393, 48 h, read-out: Activity
SN12C = test: Growth inhibition of human SN12C cells assessed as cell growth at 10^-6 M incubated for 48 hrs by sulforhodamine B assay; conditions: read-out: Activity
[19] = Growth inhibition of human UACC62 cells assessed as cell growth at 10^-5 M incubated for 48 hrs by sulforhodamine B assay; conditions: UACC-62, 48 h, read-out: Activity
K562 [20] = test: Growth inhibition of human K562 cells assessed as cell growth at 10 uM incubated for 48 hrs by sulforhodamine B assay; conditions: K562, 48 h, read-out: Activity
[21] = Growth inhibition of human CNS cancer cells incubated for 48 hrs by sulforhodamine B assay; conditions: Cancer cell lines; how it was run: as §2

Q: With Clc1ccc(-c2nc(Nc3ccc(-c4nc5ccccc5[nH]4)cc3)nc(N3CCOCC3)n2)cc1 as the compound, how does the growth at 100 µM [1] read?
A: -7%

Q: What about the GI50 (K562 [2]; read-out: GI50) of the same compound?
A: 186 nM

Q: And the TGI (K562 [2]; read-out: TGI)?
A: 391 nM

Q: And the GI50 (K562 [2]; read-out: pGI50 (converted))?
A: 186 nM

Q: What about the TGI (K562 [2]; read-out: pTGI (converted)) of the same compound?
A: 389 nM

Q: And the GI50 (NCI-H226 [3]; read-out: GI50)?
A: 2110 nM

Q: And the TGI (NCI-H226 [3]; read-out: TGI)?
A: 4.44 µM

Q: And the GI50 (NCI-H226 [3]; read-out: pGI50 (converted))?
A: 2090 nM

Q: And the TGI (NCI-H226 [3]; read-out: pTGI (converted))?
A: 4.47 µM

Q: What about the GI50 ([4]; read-out: GI50) of the same compound?
A: 379 nM

Q: And the GI50 ([4]; read-out: pGI50 (converted))?
A: 380 nM

Q: What about the growth at 0.01 µM [5] of the same compound?
A: 103%

Q: What about the growth at 0.01 µM [6] of the same compound?
A: 93%

Q: What about the growth at 0.01 µM [7] of the same compound?
A: 96%

Q: And the growth at 0.1 µM (NCI-H226 [8])?
A: 106%

Q: What about the growth at 0.1 µM [9] of the same compound?
A: 95%

Q: And the growth at 0.1 µM (HT-29)?
A: 99%

Q: And the growth at 100 µM (NCI-H226 [10])?
A: -25%

Q: What about the growth at 0.1 µM (M14) of the same compound?
A: 93%

Q: And the growth at 0.1 µM (SK-MEL-28)?
A: 102%

Q: And the growth at 100 µM (SK-MEL-5)?
A: -51%

Q: And the growth at 100 µM [11]?
A: -50%

Q: And the growth at 10 µM (ACHN [12])?
A: -90.6%

Q: And the growth at 0.1 µM [13]?
A: 93%

Q: What about the growth at 1 µM [14] of the same compound?
A: 72%

Q: And the growth at 1 µM (NCI-H460)?
A: -45%

Q: What about the growth at 1 µM [15] of the same compound?
A: 17%

Q: And the growth at 1 µM [16]?
A: 52%

Q: And the growth at 1 µM (ACHN [17])?
A: 53%

Q: And the growth at 1 µM [18]?
A: -56%

Q: What about the growth at 1 µM (SN12C) of the same compound?
A: 47%

Q: And the growth at 10 µM [19]?
A: -77%

Q: And the growth at 10 µM (K562 [20])?
A: -100%

Q: What about the GI50 [21] of the same compound?
A: 770 nM

Q: What about the TGI [21] of the same compound?
A: 1920 nM

Q: What about the CC50 ([21]; read-out: LC50 (the source's name)) of the same compound?
A: > 100 µM
